These results are taken from PMC8404148 (Endocrine-related cancer, 2021).

One assay deals with 4013 PDX organoids. In words: Breast cancer PDX organoid growth, 4013 line. It is filed as cell-based, human. The following applies: SI-12 10 nM, BEZ235 2 nM, two weeks. The method in brief:
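Organoids derived from the 4013 PDX tumour, which came from a patient with triple-negative infiltrating ductal carcinoma. The tumour was passaged in mice eight times before use.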

The test system of a further assay is MCF-7 cells. The following applies: read-out: IC50 for suppressing MCF-7 cell growth, ref Wang et al. 2014; cited from earlier work.
Another assay concerns 5097 PDX organoids. In words: Breast cancer PDX organoid growth, 5097 line. The class given is cell-based, human. The following applies: 10 nM single agent, two weeks, vs vehicle.

For `Cn1c(=O)n(-c2ccc(C(C)(C)C#N)cc2)c2c3cc(-c4cnc5ccccc5c4)ccc3ncc21` [BEZ235], the “organoid formation, single compound” value in the assay with 4013 PDX organoids was “could repress organoid formation”.

In the case of `C[C@]12CC[C@H](O)C[C@H]1CC[C@@H]1[C@@H]2CC[C@]2(C)[C@@H](c3ccc(=O)oc3)CC[C@]12O` [bufalin], the half-inhibitory concentration (IC50) in the assay on MCF-7 cells was 3.2 nM. As for `CCN1CCN(Cc2ccc(Nc3ncc(F)c(-c4cc(F)c5nc(C)n(C(C)C)c5c4)n3)nc2)CC1` [Abemaciclib], in the assay with 5097 PDX organoids, the organoid numbers result is “reduced organoid numbers”.

Usually IC50 stands for the concentration at which inhibition is half-maximal.
